Results as given in ChEMBL document CHEMBL1154085, “Diamine-based human histamine H3 receptor antagonists: (4-aminobutyn-1-yl)benzylamines” (Eur J Med Chem, 2009).
The source made the active and inactive calls. The calls are words filed in the database; no cut-off is given here.

Assays:
Histamine H3 receptor [1] = biological target: T1, Histamine H3 receptor (Homo sapiens, UniProt Q9Y5N1); assay: Displacement of [3H]N-alpha-methylhistamine from human histamine H3 receptor expressed in SK-N-MC cells; assay type: cell-based
T1 sequence (Q9Y5N1 whole entry): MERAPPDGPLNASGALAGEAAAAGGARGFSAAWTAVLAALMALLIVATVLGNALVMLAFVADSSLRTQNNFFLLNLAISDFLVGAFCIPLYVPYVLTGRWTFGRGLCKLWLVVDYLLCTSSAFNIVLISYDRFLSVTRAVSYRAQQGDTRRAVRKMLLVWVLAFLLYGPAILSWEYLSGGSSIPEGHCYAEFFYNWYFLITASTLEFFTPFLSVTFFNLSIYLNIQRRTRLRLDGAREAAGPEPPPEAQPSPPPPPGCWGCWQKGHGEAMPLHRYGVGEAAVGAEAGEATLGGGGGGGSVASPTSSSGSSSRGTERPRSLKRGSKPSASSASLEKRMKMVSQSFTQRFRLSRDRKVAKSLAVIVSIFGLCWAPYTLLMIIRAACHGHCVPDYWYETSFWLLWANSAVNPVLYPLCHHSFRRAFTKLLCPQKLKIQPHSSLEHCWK
Outline: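 Membranes prepared from SK-N-MC cells expressing human H3 receptor, homogenized in 50 mM Tris/5 mM EDTA, pH 7.4. Incubated with 0.8 nM [3H]-N-alpha-methylhistamine ± compound, 60 min, 25 °C. Filtration over polyethylenimine-treated glass fiber filters with four ice-cold washes. Nonspecific binding defined with 10 µM histamine.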

Histamine H3 receptor [2] = biological target: T1, Histamine H3 receptor; assay: Antagonist activity at human histamine H3 receptor expressed in SK-N-MC cells assessed as inhibition of forskolin-stimulated cAMP accumulation treated 10 min before histamine challenge; assay type: functional, cell-based; conditions: read-out: pA2 (converted)
Outline: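 SK-N-MC sublines stably carrying human H3 receptor plus a beta-galactosidase reporter driven by multiple cAMP responsive elements. Antagonist added 10 min before histamine; forskolin (5 µM final) 5 min after histamine; 6 h at 37 °C. Lysis, then chlorophenol red beta-D-galactopyranoside substrate, absorbance 570 nm. pA2 from Schild regression of rightward shifts in histamine curves; mean of at least three determinations.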

Rattus norvegicus [3] = assay: Ex vivo histamine H3 receptor occupancy in rat striatum at 30 mg/kg, po after 1 hr; assay type: functional
Outline: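 Ex vivo autoradiography in rat striatum, coronal sections, using [3H]-R-alpha-methylhistamine as radioligand. Oral dosing at 0.1, 0.3, 1, 3, 10 or 30 mg/kg; brains taken 1 h post-dose to measure H3 receptor occupancy.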

Histamine H3 receptor [4] = biological target: T2, Histamine H3 receptor (Rattus norvegicus, UniProt Q9QYN8); assay: Displacement of [3H]N-alpha-methylhistamine from rat histamine H3 receptor expressed in SK-N-MC cells; assay type: cell-based
T2 sequence (Q9QYN8 whole entry): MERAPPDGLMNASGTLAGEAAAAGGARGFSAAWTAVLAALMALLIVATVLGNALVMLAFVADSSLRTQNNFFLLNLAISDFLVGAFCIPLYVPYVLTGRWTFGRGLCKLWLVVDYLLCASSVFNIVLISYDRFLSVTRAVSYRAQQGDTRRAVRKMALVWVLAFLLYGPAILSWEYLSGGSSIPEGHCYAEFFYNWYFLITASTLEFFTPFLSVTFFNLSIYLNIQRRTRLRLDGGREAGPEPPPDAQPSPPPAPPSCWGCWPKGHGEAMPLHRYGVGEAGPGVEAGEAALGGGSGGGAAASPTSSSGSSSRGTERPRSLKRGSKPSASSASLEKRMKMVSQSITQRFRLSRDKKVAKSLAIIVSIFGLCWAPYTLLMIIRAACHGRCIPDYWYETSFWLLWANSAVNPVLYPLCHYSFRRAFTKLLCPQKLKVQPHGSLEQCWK
Outline: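 Membranes from homogenized SK-N-MC cells expressing the rat H3 receptor, in 50 mM Tris/5 mM EDTA pH 7.4. Incubated with 0.8 nM [3H]-Nα-methylhistamine ± compound for 60 min at 25 °C, then filtered and washed with ice-cold buffer. Nonspecific binding was defined with 10 μM histamine.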

Histamine H1 receptor = Histamine H1 receptor (Homo sapiens, UniProt P35367); assay: Displacement of […] from histamine H1 receptor expressed in SK-N-MC cells; assay type: cell-based
Chain of Histamine H1 receptor (P35367 whole entry): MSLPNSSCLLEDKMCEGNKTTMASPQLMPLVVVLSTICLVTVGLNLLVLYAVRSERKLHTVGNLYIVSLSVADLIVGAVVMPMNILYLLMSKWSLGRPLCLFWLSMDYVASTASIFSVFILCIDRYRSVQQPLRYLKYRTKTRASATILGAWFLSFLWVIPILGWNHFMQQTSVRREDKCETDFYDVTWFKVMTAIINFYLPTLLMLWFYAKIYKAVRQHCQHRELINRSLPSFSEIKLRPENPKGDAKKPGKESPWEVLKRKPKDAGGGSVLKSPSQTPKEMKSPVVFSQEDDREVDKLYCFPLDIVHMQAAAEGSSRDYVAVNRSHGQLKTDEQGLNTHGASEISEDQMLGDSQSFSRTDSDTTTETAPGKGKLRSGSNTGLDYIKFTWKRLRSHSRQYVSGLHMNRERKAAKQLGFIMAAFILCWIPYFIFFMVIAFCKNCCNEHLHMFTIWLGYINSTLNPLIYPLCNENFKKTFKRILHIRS

Histamine H4 receptor = Histamine H4 receptor (Homo sapiens, UniProt Q9H3N8); assay: Displacement of […] from histamine H4 receptor expressed in SK-N-MC cells; assay type: cell-based
Chain of Histamine H4 receptor (Q9H3N8 whole entry): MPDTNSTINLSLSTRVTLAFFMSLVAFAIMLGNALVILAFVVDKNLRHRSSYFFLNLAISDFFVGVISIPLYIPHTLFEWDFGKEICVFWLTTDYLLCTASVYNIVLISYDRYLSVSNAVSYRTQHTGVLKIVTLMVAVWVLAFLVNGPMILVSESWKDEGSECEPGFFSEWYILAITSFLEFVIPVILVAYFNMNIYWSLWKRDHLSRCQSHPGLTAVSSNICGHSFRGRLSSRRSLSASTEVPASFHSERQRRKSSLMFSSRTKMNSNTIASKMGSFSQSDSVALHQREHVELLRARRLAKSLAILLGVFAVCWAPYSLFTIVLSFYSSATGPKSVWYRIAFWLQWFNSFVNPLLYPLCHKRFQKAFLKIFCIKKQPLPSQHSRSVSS

hERG (KCNH2) [5] = biological target: T3, hERG (KCNH2) (Homo sapiens, UniProt Q12809); assay: Inhibition of human ERG at 10 uM; conditions: read-out: Activity
T3 sequence (Q12809 whole entry): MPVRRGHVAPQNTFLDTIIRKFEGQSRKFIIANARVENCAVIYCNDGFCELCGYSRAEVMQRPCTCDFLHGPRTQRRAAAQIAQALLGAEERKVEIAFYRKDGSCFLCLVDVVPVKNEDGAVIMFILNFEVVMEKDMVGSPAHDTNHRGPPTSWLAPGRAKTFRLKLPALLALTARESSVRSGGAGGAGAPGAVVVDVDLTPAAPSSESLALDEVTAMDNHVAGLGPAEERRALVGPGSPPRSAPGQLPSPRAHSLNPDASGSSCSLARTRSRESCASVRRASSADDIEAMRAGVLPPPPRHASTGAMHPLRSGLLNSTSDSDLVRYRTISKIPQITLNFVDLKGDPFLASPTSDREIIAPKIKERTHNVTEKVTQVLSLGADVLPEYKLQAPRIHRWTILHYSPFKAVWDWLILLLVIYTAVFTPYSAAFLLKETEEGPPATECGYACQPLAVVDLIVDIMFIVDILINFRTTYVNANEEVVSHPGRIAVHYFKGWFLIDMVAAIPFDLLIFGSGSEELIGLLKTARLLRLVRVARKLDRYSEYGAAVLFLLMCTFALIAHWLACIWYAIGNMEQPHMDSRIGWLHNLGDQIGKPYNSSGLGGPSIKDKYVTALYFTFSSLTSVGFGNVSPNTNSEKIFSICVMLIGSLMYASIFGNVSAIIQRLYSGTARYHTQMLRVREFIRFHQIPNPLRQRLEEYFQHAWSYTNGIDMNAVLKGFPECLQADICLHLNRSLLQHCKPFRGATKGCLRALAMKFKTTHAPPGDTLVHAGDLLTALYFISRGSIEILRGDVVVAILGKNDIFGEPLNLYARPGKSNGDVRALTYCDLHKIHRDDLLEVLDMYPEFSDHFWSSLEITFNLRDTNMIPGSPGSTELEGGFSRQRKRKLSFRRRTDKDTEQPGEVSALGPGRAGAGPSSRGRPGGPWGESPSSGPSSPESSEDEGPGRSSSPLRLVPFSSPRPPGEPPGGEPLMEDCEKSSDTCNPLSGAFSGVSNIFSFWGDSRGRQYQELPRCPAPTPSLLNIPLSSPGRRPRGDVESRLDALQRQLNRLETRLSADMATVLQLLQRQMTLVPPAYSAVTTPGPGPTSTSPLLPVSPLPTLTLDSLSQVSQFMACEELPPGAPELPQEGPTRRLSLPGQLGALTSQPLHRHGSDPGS

hERG (KCNH2) [6] = biological target: T3, hERG (KCNH2); assay: Inhibition of human ERG at 3 uM; conditions: read-out: Activity
Cytochrome P450 1A2 = biological target: T4, Cytochrome P450 1A2 (Homo sapiens, UniProt P05177); assay: Inhibition of CPY1A2 at >40 uM
T4 sequence (P05177 whole entry): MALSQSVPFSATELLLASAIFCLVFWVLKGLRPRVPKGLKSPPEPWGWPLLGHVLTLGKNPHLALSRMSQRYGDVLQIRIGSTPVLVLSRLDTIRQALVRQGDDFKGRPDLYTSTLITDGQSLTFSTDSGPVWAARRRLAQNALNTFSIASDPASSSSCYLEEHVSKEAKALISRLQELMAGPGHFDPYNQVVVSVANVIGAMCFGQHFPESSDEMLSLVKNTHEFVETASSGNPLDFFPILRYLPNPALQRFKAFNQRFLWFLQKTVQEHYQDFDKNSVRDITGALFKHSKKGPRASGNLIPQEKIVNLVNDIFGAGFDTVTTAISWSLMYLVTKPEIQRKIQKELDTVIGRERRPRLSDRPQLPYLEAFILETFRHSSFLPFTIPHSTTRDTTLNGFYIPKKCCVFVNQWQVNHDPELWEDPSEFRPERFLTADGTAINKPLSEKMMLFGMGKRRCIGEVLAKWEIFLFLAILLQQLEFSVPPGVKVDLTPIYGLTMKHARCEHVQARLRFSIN

Cytochrome P450 2C9 = Cytochrome P450 2C9 (Homo sapiens, UniProt P11712); assay: Inhibition of CPY2C9 at >40 uM
Chain of Cytochrome P450 2C9 (P11712 whole entry): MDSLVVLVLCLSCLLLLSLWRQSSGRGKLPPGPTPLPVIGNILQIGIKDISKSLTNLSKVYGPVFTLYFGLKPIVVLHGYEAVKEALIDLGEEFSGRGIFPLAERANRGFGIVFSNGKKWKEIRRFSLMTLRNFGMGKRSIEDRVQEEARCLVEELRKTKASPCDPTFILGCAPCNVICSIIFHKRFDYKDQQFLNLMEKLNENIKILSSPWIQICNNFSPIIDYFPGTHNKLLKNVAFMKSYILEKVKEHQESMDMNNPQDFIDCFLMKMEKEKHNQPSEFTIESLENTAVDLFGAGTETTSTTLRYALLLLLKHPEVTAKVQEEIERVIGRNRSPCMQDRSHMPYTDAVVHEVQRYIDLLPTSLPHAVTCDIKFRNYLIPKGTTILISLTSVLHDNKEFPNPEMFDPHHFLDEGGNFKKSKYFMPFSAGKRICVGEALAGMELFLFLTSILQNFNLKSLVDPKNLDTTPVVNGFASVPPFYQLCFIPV

Rattus norvegicus [7] = assay: Wake promoting activity in Sprague-Dawley rat assessed as decrease in non-rapid eye movement sleep at 10 mg/kg, sc; assay type: functional, organism-based; design: dose 10 mg/kg
Outline: (§1)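 Male adult Sprague-Dawley rats chronically implanted with EEG/EMG electrodes, given 10 mg/kg s.c. or saline vehicle 2 h after light-phase onset. Recording for 8 h, visually scored in 10 s epochs as wake, NREM or REM. Time per 1 h interval as % of recording time; n = 5 animals; vehicle vs compound by paired t-test.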

Cytochrome P450 2C19 = Cytochrome P450 2C19 (Homo sapiens, UniProt P33261); assay: Inhibition of CPY2C19 at >40 uM
Chain of Cytochrome P450 2C19 (P33261 whole entry): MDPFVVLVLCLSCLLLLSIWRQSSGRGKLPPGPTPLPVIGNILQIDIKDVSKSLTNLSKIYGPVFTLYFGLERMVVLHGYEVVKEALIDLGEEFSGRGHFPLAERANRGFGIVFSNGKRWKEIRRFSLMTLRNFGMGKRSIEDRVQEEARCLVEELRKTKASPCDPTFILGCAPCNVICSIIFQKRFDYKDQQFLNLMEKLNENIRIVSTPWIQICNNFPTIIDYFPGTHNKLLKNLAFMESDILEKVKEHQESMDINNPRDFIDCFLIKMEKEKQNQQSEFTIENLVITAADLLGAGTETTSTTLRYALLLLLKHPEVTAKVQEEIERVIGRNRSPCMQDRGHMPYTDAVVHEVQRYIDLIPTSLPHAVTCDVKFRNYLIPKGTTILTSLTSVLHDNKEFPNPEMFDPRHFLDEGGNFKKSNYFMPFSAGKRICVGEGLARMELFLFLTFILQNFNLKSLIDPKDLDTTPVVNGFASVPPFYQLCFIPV

Cytochrome P450 2D6 = Cytochrome P450 2D6 (Homo sapiens, UniProt P10635); assay: Inhibition of CPY2D6 at >40 uM
Chain of Cytochrome P450 2D6 (P10635 whole entry): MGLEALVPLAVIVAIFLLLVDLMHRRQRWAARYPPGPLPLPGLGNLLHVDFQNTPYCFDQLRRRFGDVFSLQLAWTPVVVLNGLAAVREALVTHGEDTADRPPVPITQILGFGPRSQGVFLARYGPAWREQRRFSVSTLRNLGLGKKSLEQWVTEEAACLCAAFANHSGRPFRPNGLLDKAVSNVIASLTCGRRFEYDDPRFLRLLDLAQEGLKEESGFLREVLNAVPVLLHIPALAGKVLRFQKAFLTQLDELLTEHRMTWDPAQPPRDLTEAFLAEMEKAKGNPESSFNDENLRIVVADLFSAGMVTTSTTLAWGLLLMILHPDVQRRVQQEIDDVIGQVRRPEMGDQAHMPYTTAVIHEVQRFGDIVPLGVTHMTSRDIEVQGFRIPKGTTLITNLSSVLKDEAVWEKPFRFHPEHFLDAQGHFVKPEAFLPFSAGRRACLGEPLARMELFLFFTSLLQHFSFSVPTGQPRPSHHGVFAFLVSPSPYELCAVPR

Cytochrome P450 3A4 = Cytochrome P450 3A4 (Homo sapiens, UniProt P08684); assay: Inhibition of CPY3A4 at >40 uM
Chain of Cytochrome P450 3A4 (P08684 whole entry): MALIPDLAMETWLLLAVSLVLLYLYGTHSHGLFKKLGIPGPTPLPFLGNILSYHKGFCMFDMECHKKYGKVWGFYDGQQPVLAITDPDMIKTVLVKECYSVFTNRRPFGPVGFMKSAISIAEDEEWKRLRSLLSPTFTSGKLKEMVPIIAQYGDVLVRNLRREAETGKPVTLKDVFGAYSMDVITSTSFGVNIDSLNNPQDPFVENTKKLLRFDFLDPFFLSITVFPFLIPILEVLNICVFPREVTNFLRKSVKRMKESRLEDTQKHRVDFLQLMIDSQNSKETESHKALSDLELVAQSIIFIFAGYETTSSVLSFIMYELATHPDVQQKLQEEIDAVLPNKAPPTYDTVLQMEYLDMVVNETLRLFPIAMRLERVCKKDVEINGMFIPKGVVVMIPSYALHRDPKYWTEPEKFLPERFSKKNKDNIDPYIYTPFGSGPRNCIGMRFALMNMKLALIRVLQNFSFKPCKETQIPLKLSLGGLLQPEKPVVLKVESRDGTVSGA

[8] = Oral bioavailability in rat; assay type: ADME, organism-based; conditions: in vivo
Histamine H3 receptor [9] = biological target: T2, Histamine H3 receptor; assay: Antagonist activity at rat H3 receptor expressed in SK-N-MC cells assessed as inhibition of forskolin-stimulated cAMP accumulation treated 10 min before histamine challenge; assay type: functional, cell-based; conditions: read-out: pA2 (converted)
Rattus norvegicus [10] = assay: Wake promoting activity in Sprague-Dawley rat assessed as effect on rapid eye movement sleep at 10 mg/kg, sc; assay type: functional, organism-based; design: dose 10 mg/kg; outline: as §1
[11] = Half life in po dosed rat; assay type: ADME, organism-based; conditions: in vivo

SMILES	Ki (Histamine H3 receptor [1])	also measured
C(#Cc1ccc(CN2CCCCC2)cc1)CCN1CCCC1	0.676 nM	
C(#Cc1cccc(CN2CCCCC2)c1)CCN1CCCCC1	0.776 nM	Kb (Histamine H3 receptor [2]): 0.0813 nM
CCN(CC)CCC#Cc1ccc(CN2CCCCC2)cc1	1.35 nM	
C(#Cc1ccc(CN2CCOCC2)cc1)CCN1CCCCC1	1.74 nM	Kb (Histamine H3 receptor [2]): 3.24 nM
C(#Cc1ccc(CN2CCCCC2)cc1)CCN1CCSCC1	3.8 nM	
C(#Cc1ccc(CN2CCCCC2)cc1)CCN1CCCCC1	0.513 nM	Kb (Histamine H3 receptor [2]): 0.148 nM
C(#Cc1cccc(CN2CCCCC2)c1)CCN1CCOCC1	14.5 nM	
CN(C)Cc1ccc(C#CCCN2CCCCC2)cc1	0.912 nM	
C(#Cc1cccc(CN2CCOCC2)c1)CCN1CCCCC1		ED50 (Rattus norvegicus [3]): 6.5 mg/kg; Ki (Histamine H3 receptor [4]): 7.08 nM; Ki (Histamine H1 receptor): > 10000 nM; Ki (Histamine H4 receptor): > 10000 nM; inhibition at 10 µM (hERG (KCNH2) [5]): 13.7%; inhibition at 3 µM (hERG (KCNH2) [6]): 8.3%; inhibition (INH) (Cytochrome P450 1A2): Not Active; inhibition (INH) (Cytochrome P450 2C9): Not Active; Activity (Rattus norvegicus [7]): Active; inhibition (INH) (Cytochrome P450 2C19): Not Active; inhibition (INH) (Cytochrome P450 2D6): Not Active; inhibition (INH) (Cytochrome P450 3A4): Not Active; bioavailability [8]: 11%; Kb (Histamine H3 receptor [9]): 4.68 nM; Activity (Rattus norvegicus [10]): inactive; half-life [11]: 1.5 h
CN1CCN(Cc2ccc(C#CCCN3CCCCC3)cc2)CC1	0.977 nM	
C(#Cc1ccc(CN2CCC(Cc3ccccc3)CC2)cc1)CCN1CCCCC1	3.47 nM	
OC1CCN(Cc2ccc(C#CCCN3CCCCC3)cc2)CC1	0.891 nM	
CC(C)N1CCN(Cc2ccc(C#CCCN3CCCCC3)cc2)CC1	0.871 nM	
CN1CCN(Cc2cccc(C#CCCN3CCCCC3)c2)CC1	0.724 nM	
NC(=O)C1CCN(Cc2cccc(C#CCCN3CCCCC3)c2)CC1	0.55 nM	
C(#Cc1ccccc1CN1CCCCC1)CCN1CCCCC1	83.2 nM	
C(#Cc1cccc(CN2CCCC2)c1)CCN1CCCCC1	81.3 nM	
C(#Cc1ccc(CN2CCN(Cc3ccccc3)CC2)cc1)CCN1CCCCC1	1.91 nM	
C(#Cc1ccc(CN2CCCCC2)cc1)CCN1CCOCC1	5.01 nM	
CN1CCN(CCC#Cc2ccc(CN3CCCCC3)cc2)CC1	5.25 nM	
C(#Cc1ccc(CN2CCCC2)cc1)CCN1CCCCC1	0.617 nM	
NC(=O)C1CCN(Cc2ccc(C#CCCN3CCCCC3)cc2)CC1	0.759 nM	
